# Source: ChEMBL document CHEMBL1134783, “N-Arylsulfonylindole derivatives as serotonin 5-HT(6) receptor ligands” (J Med Chem, 2001)
# What was measured:
# [1] = biological target: T1, 5-hydroxytryptamine receptor 1F (Homo sapiens, UniProt P30939); assay: Binding affinity against 5-hydroxytryptamine 1F receptor in CHO cells using [3H]5-HT radioligand; format: cell-based
# T1 sequence (P30939 whole entry): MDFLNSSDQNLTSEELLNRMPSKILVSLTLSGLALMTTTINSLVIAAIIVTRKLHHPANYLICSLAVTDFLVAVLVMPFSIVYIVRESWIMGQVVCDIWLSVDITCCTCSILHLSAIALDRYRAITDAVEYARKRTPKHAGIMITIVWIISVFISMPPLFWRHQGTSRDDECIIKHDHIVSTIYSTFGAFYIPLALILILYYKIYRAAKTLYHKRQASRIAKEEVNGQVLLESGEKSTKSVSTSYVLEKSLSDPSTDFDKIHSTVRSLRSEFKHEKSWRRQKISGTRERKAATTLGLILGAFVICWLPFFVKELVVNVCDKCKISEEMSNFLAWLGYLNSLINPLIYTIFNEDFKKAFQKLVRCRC
# D(3) dopamine receptor = D(3) dopamine receptor (Homo sapiens, UniProt P35462); assay: Binding affinity against dopamine receptor D3 in HEK 293 cells using [3H]spiperone radioligand; format: cell-based, HEK293
# D(3) dopamine receptor, sequence (P35462 whole entry): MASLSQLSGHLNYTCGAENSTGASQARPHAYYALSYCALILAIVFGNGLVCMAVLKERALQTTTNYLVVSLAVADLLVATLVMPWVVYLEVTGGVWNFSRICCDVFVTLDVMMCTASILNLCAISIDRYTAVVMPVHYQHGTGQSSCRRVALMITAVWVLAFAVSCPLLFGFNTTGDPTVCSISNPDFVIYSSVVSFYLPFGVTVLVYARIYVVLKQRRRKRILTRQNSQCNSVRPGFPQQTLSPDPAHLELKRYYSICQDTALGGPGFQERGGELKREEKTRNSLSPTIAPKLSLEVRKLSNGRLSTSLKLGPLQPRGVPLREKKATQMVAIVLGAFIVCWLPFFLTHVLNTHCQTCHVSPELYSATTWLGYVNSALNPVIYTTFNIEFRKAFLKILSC
# [2] = biological target: 5-hydroxytryptamine receptor 1D (Homo sapiens, UniProt P28221); assay: Binding affinity against 5-hydroxytryptamine 1D receptor in CHO cells using [3H]5-HT as radioligand; format: cell-based
# 5-hydroxytryptamine receptor 1D, sequence (P28221 whole entry): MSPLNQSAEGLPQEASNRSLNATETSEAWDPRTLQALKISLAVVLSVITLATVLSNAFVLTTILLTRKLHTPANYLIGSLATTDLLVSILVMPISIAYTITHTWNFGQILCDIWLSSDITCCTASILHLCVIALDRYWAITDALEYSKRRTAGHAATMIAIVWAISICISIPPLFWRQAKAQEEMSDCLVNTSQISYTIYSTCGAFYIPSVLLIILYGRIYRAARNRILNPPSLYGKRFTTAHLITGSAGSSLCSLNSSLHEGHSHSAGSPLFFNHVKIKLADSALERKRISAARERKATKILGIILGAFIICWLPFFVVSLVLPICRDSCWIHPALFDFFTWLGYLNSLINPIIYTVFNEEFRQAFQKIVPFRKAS
# [3] = biological target: 5-hydroxytryptamine receptor 7 (Homo sapiens, UniProt P34969); assay: Binding affinity for 5-hydroxytryptamine 7 receptor human cloned receptors in CHO cells using [3H]5-HT; format: cell-based
# 5-hydroxytryptamine receptor 7, sequence (P34969 whole entry): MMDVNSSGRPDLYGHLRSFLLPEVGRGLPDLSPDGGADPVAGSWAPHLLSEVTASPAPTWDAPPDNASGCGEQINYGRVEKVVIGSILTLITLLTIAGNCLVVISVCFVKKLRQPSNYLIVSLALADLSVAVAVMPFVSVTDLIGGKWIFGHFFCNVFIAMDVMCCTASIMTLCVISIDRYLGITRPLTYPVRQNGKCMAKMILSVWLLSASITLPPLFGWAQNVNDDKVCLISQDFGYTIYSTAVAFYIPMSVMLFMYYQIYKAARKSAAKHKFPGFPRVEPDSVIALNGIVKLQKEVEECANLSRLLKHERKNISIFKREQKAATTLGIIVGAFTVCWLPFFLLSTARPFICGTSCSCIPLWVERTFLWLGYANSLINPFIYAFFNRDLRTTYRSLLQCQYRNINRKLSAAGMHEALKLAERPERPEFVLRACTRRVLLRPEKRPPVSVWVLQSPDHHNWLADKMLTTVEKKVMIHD
# [4] = biological target: 5-hydroxytryptamine receptor 1B (Homo sapiens, UniProt P28222); assay: Binding affinity against 5-hydroxytryptamine 1B receptor in CHO cells using [3H]5-HT as radioligand; format: cell-based
# 5-hydroxytryptamine receptor 1B, sequence (P28222 whole entry): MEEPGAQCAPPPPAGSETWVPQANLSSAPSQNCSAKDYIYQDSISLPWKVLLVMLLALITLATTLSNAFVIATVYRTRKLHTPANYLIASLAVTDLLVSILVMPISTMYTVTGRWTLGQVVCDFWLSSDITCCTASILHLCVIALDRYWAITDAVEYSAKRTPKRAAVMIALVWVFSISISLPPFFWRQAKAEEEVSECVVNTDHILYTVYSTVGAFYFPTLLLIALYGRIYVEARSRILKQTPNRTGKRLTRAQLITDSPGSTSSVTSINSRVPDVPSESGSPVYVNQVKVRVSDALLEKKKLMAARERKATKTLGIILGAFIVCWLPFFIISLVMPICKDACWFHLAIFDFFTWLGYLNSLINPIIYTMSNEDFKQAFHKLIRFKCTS
# D(4) dopamine receptor = biological target: T2, D(4) dopamine receptor (Homo sapiens, UniProt P21917); assay: Binding affinity against dopamine receptor D4 cloned in HEK 293 cells using [3H]spiperone radioligand; format: cell-based, HEK293
# T2 sequence (P21917 whole entry): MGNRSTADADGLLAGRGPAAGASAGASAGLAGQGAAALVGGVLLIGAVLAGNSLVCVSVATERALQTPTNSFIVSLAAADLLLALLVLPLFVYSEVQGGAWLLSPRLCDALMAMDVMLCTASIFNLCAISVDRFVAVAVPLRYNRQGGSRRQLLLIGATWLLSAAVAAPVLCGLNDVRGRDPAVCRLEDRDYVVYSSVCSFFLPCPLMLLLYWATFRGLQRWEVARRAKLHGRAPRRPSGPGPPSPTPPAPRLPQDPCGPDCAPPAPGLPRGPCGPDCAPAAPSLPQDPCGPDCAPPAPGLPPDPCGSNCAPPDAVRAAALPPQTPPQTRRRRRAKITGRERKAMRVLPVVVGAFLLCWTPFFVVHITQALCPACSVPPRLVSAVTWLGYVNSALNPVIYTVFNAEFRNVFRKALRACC
# [5] = biological target: 5-hydroxytryptamine receptor 2A (Rattus norvegicus, UniProt P14842); assay: Binding affinity for 5-hydroxytryptamine 2 receptor of rat cortical membrane using [3H]DOB radioligand
# 5-hydroxytryptamine receptor 2A, sequence (P14842 whole entry): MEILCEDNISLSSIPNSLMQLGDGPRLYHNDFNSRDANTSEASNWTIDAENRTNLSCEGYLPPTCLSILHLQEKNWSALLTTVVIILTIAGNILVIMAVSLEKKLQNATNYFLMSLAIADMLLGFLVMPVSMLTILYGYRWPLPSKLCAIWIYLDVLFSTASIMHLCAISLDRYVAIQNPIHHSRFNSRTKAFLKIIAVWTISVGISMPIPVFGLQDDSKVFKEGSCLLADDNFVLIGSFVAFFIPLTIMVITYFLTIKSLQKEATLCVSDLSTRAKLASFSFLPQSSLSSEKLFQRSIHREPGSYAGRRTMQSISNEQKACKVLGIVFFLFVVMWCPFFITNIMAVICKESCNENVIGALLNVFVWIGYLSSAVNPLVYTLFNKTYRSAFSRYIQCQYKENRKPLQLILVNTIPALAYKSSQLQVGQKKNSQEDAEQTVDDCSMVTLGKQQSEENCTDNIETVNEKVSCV
# [6] = biological target: T3, 5-hydroxytryptamine receptor 6 (Homo sapiens, UniProt P50406); assay: Binding affinity as displacement of [3H]5-HT binding to 5-hydroxytryptamine 6 receptor in HeLa cells.; format: cell-based
# T3 sequence (P50406 whole entry): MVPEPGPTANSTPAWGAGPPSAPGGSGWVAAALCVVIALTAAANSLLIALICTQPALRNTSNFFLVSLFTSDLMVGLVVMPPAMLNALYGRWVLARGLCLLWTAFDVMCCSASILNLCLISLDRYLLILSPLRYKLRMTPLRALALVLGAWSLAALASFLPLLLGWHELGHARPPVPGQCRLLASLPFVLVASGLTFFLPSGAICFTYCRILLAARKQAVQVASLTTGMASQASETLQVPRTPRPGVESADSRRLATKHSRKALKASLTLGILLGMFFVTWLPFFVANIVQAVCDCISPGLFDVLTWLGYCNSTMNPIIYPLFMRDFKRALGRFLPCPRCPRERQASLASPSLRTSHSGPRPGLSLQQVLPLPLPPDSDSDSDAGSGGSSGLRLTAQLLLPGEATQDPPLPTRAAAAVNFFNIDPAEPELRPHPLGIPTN
# Method in brief: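 Human 5-HT6 stably expressed in HeLa cells; washed membranes in 50 mM Tris, 0.03% ascorbic acid, pH 7.6. Nonspecific binding defined with 10 µM 5-HT. Filtration and scintillation counting; one-site fit gave IC50, converted to Ki by Cheng-Prusoff. Geometric mean of ≥3 experiments, each in duplicate.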
# D(2) dopamine receptor = D(2) dopamine receptor (Homo sapiens, UniProt P14416); assay: Binding affinity against dopamine receptor D2 using [3H]spiperone radioligand in CHO cells; format: cell-based
# D(2) dopamine receptor, sequence (P14416 whole entry): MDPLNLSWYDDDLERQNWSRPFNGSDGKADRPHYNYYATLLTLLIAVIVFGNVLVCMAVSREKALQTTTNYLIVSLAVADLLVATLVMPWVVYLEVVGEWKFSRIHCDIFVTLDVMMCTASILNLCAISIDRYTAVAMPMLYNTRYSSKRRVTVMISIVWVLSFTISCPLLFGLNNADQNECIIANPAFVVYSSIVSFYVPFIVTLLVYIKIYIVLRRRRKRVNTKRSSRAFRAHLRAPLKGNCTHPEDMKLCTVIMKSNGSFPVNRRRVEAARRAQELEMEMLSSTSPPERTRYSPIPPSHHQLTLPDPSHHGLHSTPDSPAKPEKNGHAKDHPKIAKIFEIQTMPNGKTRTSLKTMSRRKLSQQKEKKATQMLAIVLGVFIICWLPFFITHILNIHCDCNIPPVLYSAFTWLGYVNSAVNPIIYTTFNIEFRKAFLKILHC
# [7] = biological target: 5-hydroxytryptamine receptor 5A (Rattus norvegicus, UniProt P35364); assay: Binding affinity against 5-hydroxytryptamine 5A receptor in HEK 293 cells was determined using [3H]LSD as radioligand; format: cell-based, HEK293
# 5-hydroxytryptamine receptor 5A, sequence (P35364 whole entry): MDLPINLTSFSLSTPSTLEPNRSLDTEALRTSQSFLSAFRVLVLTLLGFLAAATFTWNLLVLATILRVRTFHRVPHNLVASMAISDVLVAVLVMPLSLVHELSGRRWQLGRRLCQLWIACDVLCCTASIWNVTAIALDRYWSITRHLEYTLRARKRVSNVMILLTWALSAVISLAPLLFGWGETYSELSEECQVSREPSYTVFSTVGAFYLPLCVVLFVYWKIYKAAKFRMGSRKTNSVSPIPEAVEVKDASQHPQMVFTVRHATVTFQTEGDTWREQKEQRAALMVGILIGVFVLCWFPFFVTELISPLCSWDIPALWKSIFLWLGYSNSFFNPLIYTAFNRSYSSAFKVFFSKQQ
# [8] = biological target: T4, 5-hydroxytryptamine receptor 1A (Homo sapiens, UniProt P08908); assay: Binding affinity against 5-hydroxytryptamine 1A receptor in HeLa cells was determined using [3H]5-HT; format: cell-based
# T4 sequence (P08908 whole entry): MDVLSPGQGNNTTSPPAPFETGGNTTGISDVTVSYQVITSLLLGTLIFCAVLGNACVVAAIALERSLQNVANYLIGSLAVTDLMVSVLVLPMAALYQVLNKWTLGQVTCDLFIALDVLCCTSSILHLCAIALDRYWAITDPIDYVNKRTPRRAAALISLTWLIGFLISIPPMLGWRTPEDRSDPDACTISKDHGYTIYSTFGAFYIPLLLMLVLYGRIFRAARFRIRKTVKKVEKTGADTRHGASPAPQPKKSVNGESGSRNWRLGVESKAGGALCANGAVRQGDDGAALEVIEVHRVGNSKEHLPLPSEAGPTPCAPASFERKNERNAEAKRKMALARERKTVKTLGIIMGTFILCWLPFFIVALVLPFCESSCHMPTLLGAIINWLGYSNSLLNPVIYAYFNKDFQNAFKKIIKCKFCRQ
# [9] = biological target: T1, 5-hydroxytryptamine receptor 1F; assay: Binding affinity against 5-hydroxytryptamine 1F receptor in CHO using [3H]5-HT radioligand
# [10] = biological target: T3, 5-hydroxytryptamine receptor 6; assay: Binding affinity as displacement of [3H]5-HT binding to 5-hydroxytryptamine 6 receptor in HeLa cells; format: cell-based
# Method in brief: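 Membranes from HeLa cells stably expressing cloned human 5-HT6 receptor, in 50 mM Tris with 0.03% ascorbic acid, pH 7.6. […] Nonspecific binding defined by 10 µM 5-HT. Filtration, then scintillation counting. One-site fit gave IC50, converted to Ki by Cheng-Prusoff. Geometric mean of ≥3 independent duplicate runs.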
compound,measurement,setting,value
CN(C)CCc1cccc2c1cc(C(=O)c1ccccc1)n2S(=O)(=O)c1ccccc1,Ki,[1],570 nM
same,Ki,D(3) dopamine receptor,66 nM
same,Ki,[2],98 nM
same,Ki,[3],1300 nM
same,Ki,[4],190 nM
same,Ki,D(4) dopamine receptor,> 3200 nM
same,Ki,[5],6.6 nM
same,Ki,[6],3 nM
same,Ki,D(2) dopamine receptor,750 nM
same,Ki,[7],1600 nM
same,Ki,[8],480 nM
NCCc1cccc2c1ccn2S(=O)(=O)c1ccccc1,Ki,[1],47 nM
same,Ki,D(3) dopamine receptor,940 nM
same,Ki,[2],4.5 nM
same,Ki,[3],29 nM
same,Ki,[4],6.5 nM
same,Ki,D(4) dopamine receptor,> 3200 nM
same,Ki,[5],4.8 nM
same,Ki,[6],2.4 nM
same,Ki,D(2) dopamine receptor,> 1700 nM
same,Ki,[7],1200 nM
same,Ki,[8],140 nM
CN(C)CCc1cn(S(=O)(=O)c2ccccc2)c2ccc(OCc3ccccc3)cc12,Ki,[6],320 nM
CN(C)CCc1cn(S(=O)(=O)c2ccccc2)c2ccccc12,Ki,[1],770 nM
same,Ki,D(3) dopamine receptor,23 nM
same,Ki,[2],510 nM
same,Ki,[3],3700 nM
same,Ki,[4],2300 nM
same,Ki,D(4) dopamine receptor,> 3200 nM
same,Ki,[5],84 nM
same,Ki,[6],2.9 nM
same,Ki,D(2) dopamine receptor,62 nM
same,Ki,[7],4000 nM
same,Ki,[8],520 nM
Cc1ccc(S(=O)(=O)n2cc3c4c(cccc42)[C@H](O)[C@@H](N(C)C)C3)cc1,Ki,D(3) dopamine receptor,3700 nM
same,Ki,[2],3900 nM
same,Ki,[3],> 5800 nM
same,Ki,[4],3100 nM
same,Ki,D(4) dopamine receptor,> 3200 nM
same,Ki,[5],320 nM
same,Ki,[6],7.2 nM
same,Ki,D(2) dopamine receptor,> 1700 nM
same,Ki,[7],> 6400 nM
same,Ki,[8],> 5600 nM
CO[C@H]1c2cccc3c2c(cn3S(=O)(=O)c2ccc(C)cc2)C[C@@H]1N(C)C,Ki,[6],130 nM
CN(C)CCc1cccc2c1ccn2S(=O)(=O)c1ccccc1,Ki,[1],3.9 nM
same,Ki,D(3) dopamine receptor,300 nM
same,Ki,[2],9.3 nM
same,Ki,[3],460 nM
same,Ki,[4],11 nM
same,Ki,D(4) dopamine receptor,> 3200 nM
same,Ki,[5],18 nM
same,Ki,[6],1.5 nM
same,Ki,D(2) dopamine receptor,1600 nM
same,Ki,[7],3400 nM
same,Ki,[8],170 nM
CCOC(=O)c1[nH]c2ccccc2c1CCN(C)C,Ki,[1],2000 nM
same,Ki,D(3) dopamine receptor,110 nM
same,Ki,[2],330 nM
same,Ki,[3],510 nM
same,Ki,[4],910 nM
same,Ki,D(4) dopamine receptor,1600 nM
same,Ki,[5],130 nM
same,Ki,[6],20 nM
same,Ki,D(2) dopamine receptor,59 nM
same,Ki,[8],1800 nM
COc1ccc2c(c1)c(CCN(C)C)cn2S(=O)(=O)c1ccccc1,Ki,[1],2500 nM
same,Ki,D(3) dopamine receptor,80 nM
same,Ki,[2],720 nM
same,Ki,[3],1900 nM
same,Ki,[4],2200 nM
same,Ki,D(4) dopamine receptor,> 3200 nM
same,Ki,[5],65 nM
same,Ki,D(2) dopamine receptor,210 nM
same,Ki,[7],> 5000 nM
COc1ccc2c(c1)c(CCN1CCOCC1)cn2S(=O)(=O)c1ccccc1,Ki,[6],1700 nM
COc1cccc(Cc2noc(-c3[nH]c4ccccc4c3CCN(C)C)n2)c1,Ki,[6],1.3 nM
COc1ccc2c(c1)c(CCN(C)C)cn2S(=O)(=O)c1ccc2ccccc2c1,Ki,[6],9.8 nM
COc1ccc2c(c1)C(CCN(C)C)CN2S(=O)(=O)c1ccccc1 (stereo not given),Ki,[6],63 nM
COc1ccc2c(c1)c(CCN(C)C)cn2S(=O)(=O)c1ccc(Cl)cc1,Ki,[6],17 nM
COc1ccc2c(c1)c(CCN(C)C)cn2S(=O)(=O)c1ccc(C)cc1,Ki,[6],45 nM
COc1ccc(S(=O)(=O)n2cc(CCN(C)C)c3cc(OC)ccc32)cc1,Ki,[6],26 nM
COc1ccc2c(c1)c(CCN(C)C)c(C)n2S(=O)(=O)c1ccccc1,Ki,[6],12 nM
CN(C)CCc1cn(C(=O)OC(C)(C)C)c2ccc(O)cc12,Ki,[6],370 nM
CN(C)CCc1cn(C(=O)c2ccccc2)c2ccc(O)cc12,Ki,D(3) dopamine receptor,> 3500 nM
same,Ki,[2],180 nM
same,Ki,[3],1600 nM
same,Ki,[4],420 nM
same,Ki,D(4) dopamine receptor,> 3900 nM
same,Ki,[5],200 nM
same,Ki,[9],29 nM
same,Ki,[6],54 nM
same,Ki,D(2) dopamine receptor,> 2200 nM
same,Ki,[7],4500 nM
same,Ki,[8],620 nM
COc1ccc2c(c1)c(CCN(C)C)cn2S(=O)(=O)c1cccs1,Ki,[6],8.3 nM
COc1ccc2c(c1)c(CCN(C)C)cn2S(=O)(=O)c1cccc(Cl)c1,Ki,[6],7.9 nM
CN(C)CCc1cccc2[nH]c(C(=O)c3ccccc3)cc12,Ki,[6],260 nM
COc1ccc2[nH]c(C)c(CCN(C)C)c2c1,Ki,[6],89 nM
CN(C)CCCc1cccc2c1ccn2S(=O)(=O)c1ccccc1,Ki,[10],7.9 nM
COc1ccc2c(c1)c(CCN)cn2S(=O)(=O)c1ccccc1,Ki,[6],40 nM
COc1ccc2c(c1)c(CCN(C)C)cn2S(=O)(=O)c1ccccc1Cl,Ki,[6],11 nM
CN(C)CCc1cn(S(=O)(=O)c2ccccc2)c2ccc(O)cc12,Ki,[6],19 nM
CN(C)CCc1cn(S(C)(=O)=O)c2ccccc12,Ki,[6],620 nM
CN(C)CCc1cn(S(=O)(=O)c2ccccc2)c2ccc(C#N)cc12,Ki,[6],33 nM
